One may read the viability as a read-out of living cells in per cent, often relative to untreated cells. One may read the inhibition as the drop in the measured response relative to a control, in per cent.

Assay [1] in a line: S. cerevisiae growth inhibition in permissive medium (OD615), pilot counter-assay for S. cerevisiae lifespan shortening project, permissive growth control (AID 705;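 active = growth inhibition above 25% in both replicates, a cutoff set 3 SD above the mean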). Conditions: OD615, 24 h, at 10 µM, hits give high values. The method, boiled down:
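assay system = Saccharomyces cerevisiae strain carrying genetically modified DeaD replicative-lifespan system | medium = SC raffinose/galactose permissive medium | dosing = 10 µM single dose, 0.25% DMSO | schedule = 24 h compound exposure at 30 °C after 4 h pre-growth | measured by = OD at 615 nm | read-out basis = growth inhibition from lowered OD615 after 24 h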

The nature of assay [2]: S. cerevisiae growth inhibition in restrictive medium, OD615, pilot screen, restrictive growth control, yeast lifespan reduction project (AID 706;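 active = growth inhibition above a set limit, 3 SD over mean compound inhibition, in both replicates, cut at about 43% in these data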). Conditions: OD615, 48 h, at 10 µM, hits give high values. The method, boiled down: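 Buffer or medium: CSMM-D glucose medium. Material: genetically modified Saccharomyces cerevisiae, DeaD replicative lifespan assay strain. Times: 48 h compound exposure at 30 °C. Measured by: optical density at 615 nm.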

The nature of assay [3]: doxorubicin toxicity protection in MRP-1 cells – H69AR cells, CellTiter-Glo, duplicate, MRP-1 activator project, pilot screen (AID 807;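 active = viability increase at or above a cutoff of the median across tested compounds plus 3 SD, cut at about 8.5% in these data, passing the limit was not always enough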;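 note: compound pretreatment 18-22 h then 72 h combined with doxorubicin; 0% = doxorubicin alone and 100% = vehicle without doxorubicin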). Conditions: H69AR viability with doxorubicin, CellTiter-Glo luminescence; at 10 µM; hits give high values. On the technique in general: In ATP-based viability assays light output follows the ATP content of the culture.
Assay [4] can be described thus: viability of HCT116 without oncogenic beta-catenin – human colon tumor cells, pilot screen (AID 823).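 Note: 0% = wells killed by 20 µM Hyamine and 100% = untreated DMSO cell wells.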 Conditions: HCT116 beta-catenin knockout viability, CellTiter-Glo, 60 h; at 10 µM; hits give low values.
A short description of assay [5]: viability of PTEN-null HCT116 cells – cell-based, HCT116 clonal line, CellTiter-Glo, pilot screen (AID 824;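 active = viability at or below 27.92% in each of two runs, the all-compound median minus 4 SD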;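 note: 0% = 20 µM Hyamine control and 100% = vehicle cell control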). Conditions: HCT116 PTEN-deleted viability, 60 h, at 10 µM, hits give low values.
Assay [6] is described as follows: RAM pathway blockade in budding yeast – dse1pr::URA3 reporter, 5-FOA selection, pilot screen (AID 869;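 active = inhibition over a set limit, the all-compound mean plus 3 SD, in both replicate runs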;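 note: 0% = DMSO wells with no growth and 100% = 10 µM 1-NA-PP1 with full growth; RAM network block rescues cells from 5-FOA so hits raise OD615 growth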). Conditions: S. cerevisiae dse1pr::URA3 5-FOA growth, OD615, 2 d; at 10 µM; hits give high values; strain carries analog-sensitive mutant Cbk1 kinase.
Assay [7] can be described thus: RAM signaling pathway blockade in yeast – S. cerevisiae, Pdr1DBD-CYC8 efflux-inhibited sensitized strain, primary screen (AID 1298;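 active = RAM network inhibition above 8.4% in each of two replicates, 3 SD over the compound average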;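 note: 0% = DMSO untreated cells without growth and 100% = 10 µM 1-NA-PP1 full growth; higher means more yeast growth rescued from 5-FOA killing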). Conditions: S. cerevisiae cbk1-as DSE1-URA3 strain, 5-FOA growth OD615, 2 d; at 50 µM; hits give high values.

Unmarked numbers belong to inactive results. Results filed as inconclusive are left out. Calls of active or inactive are those of the source.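 Rule for the calls, unless noted: active = cell viability at or below a set limit in both duplicate runs, the limit being the all-compound median minus 4 SD (cut at about 23% in these data, passing the limit was not always enough); inconclusive = no clear call, values can overlap the other calls; inactive = the rest.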

In the case of `O=C1OC(Nc2nc3ccccc3s2)c2ccccc21` (stereo not drawn), the growth inhibition in assay [1] was -2.46%; in assay [2], 6.6%. In assay [3], the viability increase is 0.26%. In addition, the viability in assay [4] and in assay [5] was 101% throughout. The inhibition in assay [6] is 0.67%. Moreover, the RAM network inhibition in assay [7] is 0.48%.

On to `C=CCn1c(CSc2nc3ccccc3s2)nnc1SCC(=O)NCc1ccco1`, for which the growth inhibition in assay [1] was 1.06%; in assay [2] it was 30.4%. Also, the viability increase in assay [3] is -3.87%. The viability in assay [4] was 96.6%; in assay [5] it was 90.4%. In assay [6], the inhibition was 0.105%. In addition, the RAM network inhibition in assay [7] is 2.19%.

With `Cc1oc(-c2cccs2)nc1CS(=O)CC(=O)NC1CCCCCC1` (stereo not drawn), the growth inhibition is 11.3% in assay [1] and 51.7% (active) in assay [2]. The viability increase in assay [3] is -2.99%. The figures for the viability in assay [4] and in assay [5] were 75.4% and 84.5%, respectively. For the same compound, the inhibition in assay [6] was -0.045%. The RAM network inhibition in assay [7] is -1.22%.

For the compound `CCOc1ccccc1NC(=O)CN1C(=O)COc2ccc(Cl)cc21`, the values for the growth inhibition in assay [1] and in assay [2] were -16.8% and -11.8%, respectively. The viability increase in assay [3] was -1.27%. Further, the viability in assay [4] was 91.7%; in assay [5] it was 84.2%. For the same compound, in assay [6], the inhibition was 4.02%. For the same compound, the RAM network inhibition in assay [7] is 5.69%.

In the case of `O=C(c1ccc(=O)[nH]c1)N(Cc1ccco1)C1(C(=O)NC2CCCCC2)CCCCC1`, the growth inhibition in assay [1] is -20%; in assay [2], -18.9%. In assay [3], the viability increase was -3.3%. The viability is 97.2% in assay [4] and 92.5% in assay [5]. Further, the inhibition in assay [6] was 0.61%. Further, the RAM network inhibition in assay [7] was 1.87%.

As to `CCOC(=O)c1ccccc1NC(=O)Cn1cnc2c(nnn2-c2ccc(C)cc2)c1=O`, the growth inhibition in assay [1] is -7.68%; in assay [2], 4.12%. The viability increase in assay [3] was -4.32%. For the same compound, the viability is 97% in assay [4] and 88% in assay [5]. In addition, in assay [6], the inhibition is 2.62%. For the same compound, in assay [7], the RAM network inhibition is 3.5%.

As to `C=CCn1c(SCC(=O)N2CCOCC2)nc(O)c(Cc2ccccc2)c1=O`, the results for the growth inhibition in assay [1] and in assay [2] were -12.9% and -8.77%, respectively. The viability increase in assay [3] was 1.77%. The viability in assay [4] is 99.4%; in assay [5], 98.5%. In assay [6], the inhibition was 1.49%. The RAM network inhibition in assay [7] is 1.73%.

For `COc1ccc(-c2cc(C(F)F)n3ncc(C(=O)NCCCN4CCCC4=O)c3n2)cc1`, the growth inhibition in assay [1] is -3.45%; in assay [2] it was -7.12%. For the same compound, the viability increase in assay [3] is -4.32%. Also, the viability is 78.5% in assay [4] and 73.5% in assay [5]. The inhibition in assay [6] is -0.515%. In assay [7], the RAM network inhibition was 3.32%.

`Fc1cc(Br)ccc1Nc1nc2ccccc2n2nnnc12`: the growth inhibition in assay [1] is -15.9%; in assay [2] it was -15%. The viability increase in assay [3] is -4.01%. Also, the viability is 91.5% in assay [4] and 87.2% in assay [5]. Also, the inhibition in assay [6] is 1.94%. In assay [7], the RAM network inhibition was 5.36%.

In the case of `Cn1nc(-c2ccc(Cl)cc2)c2cc(C(=O)N3CCN(c4ccccn4)CC3)sc21`, the figures for the growth inhibition in assay [1] and in assay [2] were -0.13% and 28.7%, respectively. In addition, in assay [3], the viability increase is -5.31%. The viability was 37% in assay [4] and 35.1% in assay [5]. In assay [6], the inhibition is -0.47%. Further, the RAM network inhibition in assay [7] is 4.7%.

Regarding `CC(=O)NC(CCS(C)(=O)=O)C(=O)Nc1ccc2c(c1)OCO2` (stereo not drawn), the growth inhibition was -0.69% in assay [1] and -1.89% in assay [2]. Also, the viability increase in assay [3] is -0.58%. Also, the values for the viability in assay [4] and in assay [5] were 109% and 95.5%, respectively. Further, in assay [6], the inhibition is 0.175%. Also, the RAM network inhibition in assay [7] was 2.15%.

Take `CN(C)CCNC(=O)c1ccc2c(c1)N(Cc1ccc(F)cc1)CCS2`: the growth inhibition was -2.46% in assay [1] and 0.095% in assay [2]. The viability increase in assay [3] was -6.05%. The viability in assay [4] was 47.8%; in assay [5], 55.1%. In addition, the inhibition in assay [6] was 0.835%. The RAM network inhibition in assay [7] was 0.57%.

Regarding `O=C(Cc1n[nH]c(=O)c2ccccc12)NCc1ccccn1`, the growth inhibition in assay [1] was -3.9%; in assay [2], -19.5%. Also, the viability increase in assay [3] was -0.08%. Moreover, the viability in assay [4] is 103%; in assay [5], 99%. In assay [6], the inhibition was 1.48%. Also, the RAM network inhibition in assay [7] was 2.08%.

As to `Cc1[nH]c2ccccc2c1CCC(N)=O`, the figures for the growth inhibition in assay [1] and in assay [2] were -0.405% and 3.01%, respectively. The viability increase in assay [3] was -1.34%. In addition, the viability was 101% in assay [4] and 96.2% in assay [5]. Further, the inhibition in assay [6] is 1.92%. Moreover, the RAM network inhibition in assay [7] was 3.67%.

As to `CCOC(=O)CC1C(=O)NCCN1C(=O)c1cc2c(=O)n3ccccc3nc2s1` (stereo not drawn), the values for the growth inhibition in assay [1] and in assay [2] were -13.7% and 0.575%, respectively. Besides, the viability increase in assay [3] was 1.22%. The viability in assay [4] is 95.3%; in assay [5], 95.5%. In assay [6], the inhibition is 1%. For the same compound, the RAM network inhibition in assay [7] is 6.8%.

As for `O=C1c2ccccc2C(Nc2ccc3c(c2)OCCO3)N1c1ccc(Cl)cn1` (stereo not drawn), the growth inhibition in assay [1] was -12.2%; in assay [2], 3.92%. Besides, the viability increase in assay [3] is 1.76%. The viability was 81.7% in assay [4] and 75.2% in assay [5]. Also, in assay [6], the inhibition was 1.83%. In addition, in assay [7], the RAM network inhibition is 9.61%.

Regarding `O=C(c1ccco1)N1CCN(c2ncccn2)CC1`, the values for the growth inhibition in assay [1] and in assay [2] were -12.9% and -5.72%, respectively. The viability increase in assay [3] is -1.88%. Further, the figures for the viability in assay [4] and in assay [5] were 98.9% and 96.3%, respectively. For the same compound, in assay [6], the inhibition was 2.97%. Further, in assay [7], the RAM network inhibition was -0.22%.

As for `Cc1oc(-c2cccs2)nc1CS(=O)CC(=O)NCCc1ccccc1` (stereo not drawn), the growth inhibition in assay [1] was 0.14%; in assay [2] it was 34.7%. In assay [3], the viability increase is -0.31%. Moreover, the viability in assay [4] is 86.1%; in assay [5] it was 97.5%. Also, in assay [6], the inhibition was 2.6%. In addition, the RAM network inhibition in assay [7] is 7.8%.

Regarding `CC(NC(=O)C1CCCN(S(=O)(=O)c2cnc[nH]2)C1)c1ccccc1` (stereo not drawn), the growth inhibition in assay [1] is 2.1%; in assay [2], 2.4%. Also, the viability increase in assay [3] was -0.99%. For the same compound, the viability in assay [4] is 98.3%; in assay [5], 97.4%. The inhibition in assay [6] is -0.19%. For the same compound, in assay [7], the RAM network inhibition is -0.35%.

Consider `C=CCSC1=N/C(=C\c2ccsc2)C(=O)S1`, for which the growth inhibition in assay [1] was 7.03%; in assay [2], 27.8%. Besides, in assay [3], the viability increase is -2.48%. Moreover, the viability in assay [4] is 98.1%; in assay [5] it was 93%. For the same compound, the inhibition in assay [6] was 0.475%. For the same compound, the RAM network inhibition in assay [7] is 0.97%.

With `CCCCOc1ccccc1C1C(C(=O)OC)=CN(CC)C=C1C(=O)OC`, the growth inhibition in assay [1] was -6.49%; in assay [2] it was 0.595%. For the same compound, the viability increase in assay [3] was -5.35%. Also, the viability is 73.8% in assay [4] and 70.9% in assay [5]. Also, the inhibition in assay [6] was 3.23%. In assay [7], the RAM network inhibition was 6.73%.

On to `Cc1ccc(-c2nc(CS(=O)(=O)CC(=O)NC3CCCCC3C)c(C)o2)cc1` (stereo not drawn), for which the figures for the growth inhibition in assay [1] and in assay [2] were -15.3% and -32.8%, respectively. Moreover, in assay [3], the viability increase is -0.44%. In addition, the viability was 93% in assay [4] and 87.4% in assay [5]. The inhibition in assay [6] was 1.73%. Further, in assay [7], the RAM network inhibition is 7.21%.

Regarding `Cc1cc(NC(=O)CN2CCCCC2C)nc2c1c(=O)oc1ccccc12` (stereo not drawn), the growth inhibition in assay [1] is 4.45%; in assay [2], -0.735%. Further, the viability increase in assay [3] was -0.4%. Besides, the values for the viability in assay [4] and in assay [5] were 102% and 95.9%, respectively. In assay [6], the inhibition is 1.36%. Further, the RAM network inhibition in assay [7] was 0.77%.

`O=C(NC1CCN(Cc2ccccc2)CC1)C1CCCN(c2nnc(-n3cccc3)s2)C1` (stereo not drawn): the growth inhibition in assay [1] was -4.03%; in assay [2] it was 11.1%. The viability increase in assay [3] was -4.97%. Also, the viability in assay [4] was 93.1%; in assay [5], 84.5%. Moreover, the inhibition in assay [6] is 0.085%. In addition, the RAM network inhibition in assay [7] was 0.11%.
